PMC7499187 (CPT: Pharmacometrics & Systems Pharmacology, 2020)
Where “and” joins values, the source holds several entries; their conditions need not be identical. Identical values can stand only once. Like-named read-outs stand apart in the source and are kept apart here.

Columns and labels:
[1] = Simulated Day 1 and steady-state exposures in MONARCH 2; type: in vivo, human; settings: MONARCH 2 and MONARCH 3, simulated exposures
Procedure, shortened: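 Breast cancer patients on endocrine therapy were grouped as East Asian (Japanese, Korean, Taiwanese) or non-East Asian. Each patient's post hoc parameters came from a mechanistic NONMEM model, with dosage averaged over the study. Simulations covered cycle 1 day 1 after the starting dose (150 or 200 mg) and steady state after 56 days of 12-hourly dosing. Read-outs were geometric mean (%CV) Cmax, Cmin and dosing-interval AUC for parent, M2, M20 and total actives.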

[2] = type: in vivo, human; settings: geometric mean (%CV)
Procedure, shortened: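 Semimechanistic nonlinear mixed-effect population PK model with gut and hepatic CYP3A metabolism and a well-stirred liver model. Individual post hoc parameters simulated single oral doses (200 mg; cycle 1 day 1 starting 150 or 200 mg). Parent AUC0−∞ = Dose×F/CL. […] Cmax was taken from predicted profiles. Results are geometric mean (%CV).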

[3] = Noncompartmental analysis of absolute bioavailability study JPBS; type: in vivo, human
[4] = cited from earlier work
[5] = Semimechanistic population PK model; type: in vivo, human; settings: for Absorption lag time / CLint to form M2 in liver / CLint to form M20 in liver / Central volume / Fraction of Fa absorbed via transit compartment / Fraction of dose entering gut compartment, Fa / MTT / Maximum rate of absorption, ka,max / Peripheral volume / Rate constant for formation of M2 from gut / Rate constant for formation of M20 from gut / Zero-order absorption duration / Diarrhea effect on Fa / Km / CLint of M2 in liver / CLint of M20 in liver: final population model; for Km: Km for saturable absorption
[6] = cited from earlier work; remark: listed apart in the source
[7] = Healthy subjects, 200 mg single oral dose, N = 65
[8] = JPBL (patients), 150 mg single oral dose, N = 326
[9] = JPBL (patients), 200 mg single oral dose, N = 142
[10] = JPBN (patients), 200 mg single oral dose, N = 132
[11] = Patients, 200 mg single oral dose, N = 421
[12] = NCA (200 mg), JPBS healthy subjects N = 8, geometric mean (%CV)
[13] = coadministration with clarithromycin (CYP3A inhibitor)
[14] = coadministration with rifampicin (CYP3A inducer)

Q: With `CCN1CCN(Cc2ccc(Nc3ncc(F)c(-c4cc(F)c5nc(C)n(C(C)C)c5c4)n3)nc2)CC1` [Abemaciclib] as the molecule, how does the “effect of East Asian ethnicity on abemaciclib PK” value [1] read?
A: no effect

Q: And the Hepatic clearance [2, 7]?
A: 23.8 (30.3) L/h

Q: And the Hepatic clearance [2, 8]?
A: 25.1 (21) L/h

Q: And the Hepatic clearance [2, 9]?
A: 26 (25.7) L/h

Q: And the Hepatic clearance [2, 10]?
A: 24.3 (24.9) L/h

Q: And the Hepatic clearance [2, 11]?
A: 21.8 (39.8) L/h

Q: What about the Hepatic clearance [3, 12] of the same molecule?
A: 24.0 (27) L/h

Q: What about the AUC(0-inf) ([3]; human, plasma, oral, 200 mg) of the same molecule?
A: 3730 ng·h/mL

Q: And the Cmax ([3]; human, plasma, oral, 200 mg)?
A: 114 ng/mL

Q: And the bioavailability ([3]; human, plasma, oral, 200 mg)?
A: 44.8%

Q: What about the “increase of abemaciclib AUC” value [4, 13] of the same molecule?
A: 237%

Q: And the “increase of abemaciclib Cmax” value [4, 13]?
A: 30%

Q: What about the “reduction of abemaciclib area under the curve (AUC)” value [4, 14] of the same molecule?
A: 95%

Q: And the “reduction of abemaciclib maximum plasma concentration (Cmax)” value [4, 14]?
A: 92%

Q: And the “effect of body weight on abemaciclib exposure” value ([5]; adults)?
A: no clinically significant effect

Q: What about the “difference in absorption parameters between the fasted state, a standard meal, and a high-fat meal” value ([5]; crossover food effect study) of the same molecule?
A: no significant difference

Q: What about the Absorption lag time ([5]; Bootstrap median (95% CI)) of the same molecule?
A: 1.76 (1.69–1.80) h

Q: And the “CLint to form M2 in liver” value ([5]; Bootstrap median (95% CI))?
A: 235 (199–284) L/h

Q: And the “CLint to form M20 in liver” value ([5]; Bootstrap median (95% CI))?
A: 700 (627–775) L/h

Q: And the Central volume ([5]; Bootstrap median (95% CI))?
A: 604 (563–635) L

Q: What about the “Fraction of Fa absorbed via transit compartment” value ([5]; Bootstrap median (95% CI)) of the same molecule?
A: 0.479 (0.453–0.507)

Q: And the “Fraction of dose entering gut compartment, Fa” value ([5]; Bootstrap median (95% CI))?
A: 0.882 (0.874–0.890)

Q: What about the MTT ([5]; Bootstrap median (95% CI)) of the same molecule?
A: 1.52 (1.43–1.62) h

Q: What about the “Maximum rate of absorption, ka,max” value ([5]; Bootstrap median (95% CI)) of the same molecule?
A: 97.6 (85.0–111) µmol/h

Q: And the Peripheral volume ([5]; Bootstrap median (95% CI))?
A: 152 (132–184) L

Q: What about the “Rate constant for formation of M2 from gut” value ([5]; Bootstrap median (95% CI)) of the same molecule?
A: 0.401 (0.366–0.432) /h

Q: And the “Rate constant for formation of M20 from gut” value ([5]; Bootstrap median (95% CI))?
A: 0.306 (0.276–0.339) /h

Q: And the Zero-order absorption duration ([5]; Bootstrap median (95% CI))?
A: 3.04 (2.52–3.84) h

Q: And the “Diarrhea effect on Fa” value ([5]; Bootstrap median (95% CI), logit parameter)?
A: −0.0079 (−1.29, 2.65 × 10^−7)

Q: And the Absorption lag time ([5]; Estimate (%SEE))?
A: 1.74 h and 1.74 (0.538) h

Q: And the “CLint to form M2 in liver” value ([5]; Estimate (%SEE))?
A: 280 (0.436) L/h

Q: And the “CLint to form M20 in liver” value ([5]; Estimate (%SEE))?
A: 705 (0.421) L/h

Q: What about the Central volume ([5]; Estimate (%SEE)) of the same molecule?
A: 588 (2.81) L

Q: What about the “Fraction of Fa absorbed via transit compartment” value ([5]; Estimate (%SEE)) of the same molecule?
A: 0.458 (0.336)

Q: What about the “Fraction of dose entering gut compartment, Fa” value ([5]; Estimate (%SEE)) of the same molecule?
A: 0.868 (0.0583)

Q: And the MTT ([5]; Estimate (%SEE))?
A: 1.44 h and 1.44 (3.68) h

Q: What about the “Maximum rate of absorption, ka,max” value ([5]; Estimate (%SEE)) of the same molecule?
A: 91.1 µmol/h and 91.1 (3.96) µmol/h

Q: And the Peripheral volume ([5]; Estimate (%SEE))?
A: 159 (0.421) L

Q: What about the “Rate constant for formation of M2 from gut” value ([5]; Estimate (%SEE)) of the same molecule?
A: 0.361 (0.479) /h

Q: What about the “Rate constant for formation of M20 from gut” value ([5]; Estimate (%SEE)) of the same molecule?
A: 0.284 (0.468) /h

Q: What about the Zero-order absorption duration ([5]; Estimate (%SEE)) of the same molecule?
A: 3.18 h and 3.18 (10.3) h

Q: And the “Diarrhea effect on Fa” value ([5]; Estimate (%SEE), on the logit parameter for Fa)?
A: −0.417 (7.99)

Q: And the clearance ([5]; human, plasma, oral)?
A: 380 mL/min

Q: What about the Km ([5]; human, plasma, oral, Bootstrap median (95% CI)) of the same molecule?
A: 51.8 µM

Q: What about the Km ([5]; human, plasma, oral, Estimate (%SEE)) of the same molecule?
A: 52.7 µM

Q: What about the “intrinsic ka (absorption rate constant)” value ([5]; in the absence of drug, metabolism-susceptible pathway) of the same molecule?
A: 1.73 h⁻¹

Q: What about the “absorbed amount absorbed via the zero-order route” value ([5]; in vivo) of the same molecule?
A: 54.2%

Q: What about the “dose either not absorbed or lost as other metabolites” value ([5]; in vivo) of the same molecule?
A: 13.2%

Q: And the “total administered dose absorbed either as abemaciclib, M2, or M20” value ([5]; in vivo)?
A: 86.8%

Q: And the “typical total CLint of unbound abemaciclib that resulted in formation of M2 and M20” value ([5]; in vivo)?
A: 985 L/h

Q: What about the “amount that results in half maximal absorption rate” value ([5]; saturable absorption from final transit compartment) of the same molecule?
A: 27 mg

Q: What about the “typical ka,max” value ([5]; saturable absorption from final transit compartment to liver) of the same molecule?
A: 46.2 mg/h

Q: And the “parent drug renally excreted” value [6]?
A: 3%

Q: What about the “mean terminal elimination half-life” value ([6]; in patients) of the same molecule?
A: approximately 24 hours

Q: What about the “median time to maximum plasma concentration” value ([6]; phase I cancer patient population) of the same molecule?
A: approximately 8 hours

Q: With `Cc1nc2c(F)cc(-c3nc(Nc4ccc(CN5CCNCC5)cn4)ncc3F)cc2n1C(C)C` [M2] as the molecule, how does the “AUC0−∞” value [2, 7] read?
A: 1690 (39.9) ng·h/mL

Q: And the Apparent hepatic clearance [2, 7]?
A: 22.9 (28.4) L/h

Q: What about the Cmax [2, 7] of the same molecule?
A: 28.8 (36.1) ng/mL

Q: What about the Half-life [2, 7] of the same molecule?
A: 21.2 (25.8) h

Q: And the “AUC0−∞” value [2, 8]?
A: 1640 (70.2) ng·h/mL

Q: What about the Apparent hepatic clearance [2, 8] of the same molecule?
A: 18.3 (49.9) L/h

Q: What about the Cmax [2, 8] of the same molecule?
A: 33.6 (70.4) ng/mL

Q: What about the Half-life [2, 8] of the same molecule?
A: 17.2 (65.1) h

Q: And the “AUC0−∞” value [2, 9]?
A: 1820 (72) ng·h/mL

Q: What about the Apparent hepatic clearance [2, 9] of the same molecule?
A: 20.9 (48.1) L/h

Q: What about the Cmax [2, 9] of the same molecule?
A: 40.2 (73.9) ng/mL

Q: What about the Half-life [2, 9] of the same molecule?
A: 16 (73.6) h

Q: And the “AUC0−∞” value [2, 10]?
A: 1620 (55.0) ng·h/mL

Q: And the Apparent hepatic clearance [2, 10]?
A: 23.9 (35.3) L/h

Q: And the Cmax [2, 10]?
A: 26.9 (54.7) ng/mL

Q: What about the Half-life [2, 10] of the same molecule?
A: 21.3 (73.5) h

Q: What about the “AUC0−∞” value [2, 11] of the same molecule?
A: 1790 (71.6) ng·h/mL

Q: What about the Apparent hepatic clearance [2, 11] of the same molecule?
A: 21.5 (54.3) L/h

Q: What about the Cmax [2, 11] of the same molecule?
A: 30.3 (75.7) ng/mL

Q: What about the Half-life [2, 11] of the same molecule?
A: 19.3 (65.4) h

Q: What about the “AUC0−∞” value [3, 12] of the same molecule?
A: 1450 (19) ng·h/mL

Q: What about the Cmax [3, 12] of the same molecule?
A: 31.7 (22) ng/mL

Q: And the Half-life [3, 12]?
A: 72.6 (23) h

Q: And the “CLint of M2 in liver” value ([5]; Bootstrap median (95% CI))?
A: 241 (218–271) L/h

Q: What about the “CLint of M2 in liver” value ([5]; Estimate (%SEE)) of the same molecule?
A: 254 (2.06) L/h

Q: Which “AUC0−∞” value [2, 7] does the source give for `CCN1CCN(Cc2ccc(Nc3ncc(F)c(-c4cc(F)c5nc(CO)n(C(C)C)c5c4)n3)nc2)CC1` [M20] here?
A: 3450 (34.4) ng·h/mL

Q: What about the Apparent hepatic clearance [2, 7] of the same molecule?
A: 23.9 (23.7) L/h

Q: What about the Cmax [2, 7] of the same molecule?
A: 49.1 (32.5) ng/mL

Q: And the Half-life [2, 7]?
A: 20.3 (21.3) h

Q: What about the “AUC0−∞” value [2, 8] of the same molecule?
A: 2870 (69.6) ng·h/mL

Q: What about the Apparent hepatic clearance [2, 8] of the same molecule?
A: 22.5 (44.3) L/h

Q: What about the Cmax [2, 8] of the same molecule?
A: 59.3 (78.7) ng/mL

Q: What about the Half-life [2, 8] of the same molecule?
A: 14 (62.5) h

Q: And the “AUC0−∞” value [2, 9]?
A: 3020 (72.8) ng·h/mL

Q: And the Apparent hepatic clearance [2, 9]?
A: 25.8 (43.3) L/h

Q: What about the Cmax [2, 9] of the same molecule?
A: 66.1 (82.8) ng/mL

Q: What about the Half-life [2, 9] of the same molecule?
A: 13 (70.1) h

Q: And the “AUC0−∞” value [2, 10]?
A: 2750 (55.0) ng·h/mL

Q: And the Apparent hepatic clearance [2, 10]?
A: 26.2 (33.5) L/h

Q: What about the Cmax [2, 10] of the same molecule?
A: 39.4 (56.0) ng/mL

Q: And the Half-life [2, 10]?
A: 19.4 (72.7) h

Q: What about the “AUC0−∞” value [2, 11] of the same molecule?
A: 3240 (74.7) ng·h/mL

Q: And the Apparent hepatic clearance [2, 11]?
A: 23.7 (52.1) L/h

Q: What about the Cmax [2, 11] of the same molecule?
A: 48.8 (83.0) ng/mL

Q: And the Half-life [2, 11]?
A: 17.5 (62.5) h

Q: What about the “AUC0−∞” value [3, 12] of the same molecule?
A: 3260 (26) ng·h/mL

Q: What about the Cmax [3, 12] of the same molecule?
A: 55.7 (26) ng/mL

Q: What about the Half-life [3, 12] of the same molecule?
A: 35.3 (16) h

Q: And the “CLint of M20 in liver” value ([5]; Bootstrap median (95% CI))?
A: 454 (417–489) L/h

Q: And the “CLint of M20 in liver” value ([5]; Estimate (%SEE))?
A: 431 (2.00) L/h
